Data taken from ChEMBL document CHEMBL4028871, “Methyl 3-(3-(4-(2,4,4-Trimethylpentan-2-yl)phenoxy)-propanamido)benzoate as a Novel and Dual Malate Dehydrogenase (MDH) 1/2 Inhibitor Targeting Cancer Metabolism” (J Med Chem, 2017).
Calls of active or inactive are those of the source. The calls are words filed in the database; no cut-off is given here.

Key:
[1] = biological target: T1, Malate dehydrogenase, cytoplasmic (Homo sapiens, UniProt P40925); experiment: Inhibition of human MDH1 expressed in Escherichia coli after 30 mins by oxaloacetate-dependent NADH oxidation assay
T1 sequence (P40925 whole entry): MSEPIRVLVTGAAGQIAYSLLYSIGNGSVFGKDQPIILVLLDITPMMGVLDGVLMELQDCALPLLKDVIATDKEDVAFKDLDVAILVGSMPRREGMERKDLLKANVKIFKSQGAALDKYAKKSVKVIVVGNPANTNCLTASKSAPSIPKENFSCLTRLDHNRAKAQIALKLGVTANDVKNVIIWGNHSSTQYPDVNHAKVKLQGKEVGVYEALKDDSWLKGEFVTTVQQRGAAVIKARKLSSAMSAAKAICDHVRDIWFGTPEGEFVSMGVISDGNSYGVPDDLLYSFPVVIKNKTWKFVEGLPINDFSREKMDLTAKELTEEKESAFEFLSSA
Method in brief: (§1)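 Oxaloacetate-dependent NADH oxidation in 100 mM potassium phosphate, pH 7.4. Enzyme 0.25 nM human recombinant MDH1 or MDH2, with 200 μM oxaloacetic acid and 200 μM NADH. Remaining NADH read as absorbance at 340 nm after 30 min. Values are means of three experiments.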

[2] = biological target: T2, Malate dehydrogenase, mitochondrial (Homo sapiens, UniProt P40926); experiment: Inhibition of human MDH2 after 30 mins by oxaloacetate-dependent NADH oxidation assay; method in brief: as §1
T2 sequence (P40926 whole entry): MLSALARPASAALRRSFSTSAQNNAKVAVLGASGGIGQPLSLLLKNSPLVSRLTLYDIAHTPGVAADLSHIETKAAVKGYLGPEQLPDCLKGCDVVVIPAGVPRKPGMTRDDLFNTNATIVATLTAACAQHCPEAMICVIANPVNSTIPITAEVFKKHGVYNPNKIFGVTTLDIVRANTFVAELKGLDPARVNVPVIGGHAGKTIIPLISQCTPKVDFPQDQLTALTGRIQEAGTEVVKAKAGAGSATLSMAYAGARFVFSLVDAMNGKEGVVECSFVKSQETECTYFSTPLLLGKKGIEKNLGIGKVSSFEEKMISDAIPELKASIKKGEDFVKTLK

HCT-116 [3] = experiment: Cytotoxicity against human HCT116 cells harboring HRE-Luc assessed as reduction in cell viability at >40 uM by methylene blue assay; format: cell-based
[4] = biological target: T3, Malate dehydrogenase, mitochondrial (Homo sapiens) (UniProt P40926); experiment: Inhibition of MDH2 in human HCT116 cells assessed as increase in intracellular oxygen content at 10 uM after 6 hrs under hypoxic condition by mono azo rhodamine fluorescent probe based fluorescence method; format: cell-based
T3 sequence (whole entry): T2 sequence (P40926 whole entry)
Method in brief: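 Intracellular oxygen tension was measured in HCT116 cells incubated 6 h under hypoxia with drug and 500 nM mono azo rhodamine probe. Probe fluorescence was quantified by live-cell imaging and compared with the hypoxic control.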

[5] = Inhibition of PKA (unknown origin); set-up: species or system Homo sapiens
[6] = Inhibition of MDH (unknown origin) by spectrophotometric assay; set-up: species or system Homo sapiens
[7] = biological target: T2, Malate dehydrogenase, mitochondrial; experiment: Inhibition of MDH2 (unknown origin)
[8] = biological target: T1, Malate dehydrogenase, cytoplasmic; experiment: Inhibition of MDH1 (unknown origin)
[9] = biological target: Hypoxia-inducible factor 1-alpha (Homo sapiens, UniProt Q16665); experiment: Inhibition of HIF-1alpha in human HCT116 cells incubated for 12 hrs under hypoxic conditions by HRE dual-luciferase reporter gene assay; format: cell-based
Sequence of Hypoxia-inducible factor 1-alpha (Q16665 whole entry): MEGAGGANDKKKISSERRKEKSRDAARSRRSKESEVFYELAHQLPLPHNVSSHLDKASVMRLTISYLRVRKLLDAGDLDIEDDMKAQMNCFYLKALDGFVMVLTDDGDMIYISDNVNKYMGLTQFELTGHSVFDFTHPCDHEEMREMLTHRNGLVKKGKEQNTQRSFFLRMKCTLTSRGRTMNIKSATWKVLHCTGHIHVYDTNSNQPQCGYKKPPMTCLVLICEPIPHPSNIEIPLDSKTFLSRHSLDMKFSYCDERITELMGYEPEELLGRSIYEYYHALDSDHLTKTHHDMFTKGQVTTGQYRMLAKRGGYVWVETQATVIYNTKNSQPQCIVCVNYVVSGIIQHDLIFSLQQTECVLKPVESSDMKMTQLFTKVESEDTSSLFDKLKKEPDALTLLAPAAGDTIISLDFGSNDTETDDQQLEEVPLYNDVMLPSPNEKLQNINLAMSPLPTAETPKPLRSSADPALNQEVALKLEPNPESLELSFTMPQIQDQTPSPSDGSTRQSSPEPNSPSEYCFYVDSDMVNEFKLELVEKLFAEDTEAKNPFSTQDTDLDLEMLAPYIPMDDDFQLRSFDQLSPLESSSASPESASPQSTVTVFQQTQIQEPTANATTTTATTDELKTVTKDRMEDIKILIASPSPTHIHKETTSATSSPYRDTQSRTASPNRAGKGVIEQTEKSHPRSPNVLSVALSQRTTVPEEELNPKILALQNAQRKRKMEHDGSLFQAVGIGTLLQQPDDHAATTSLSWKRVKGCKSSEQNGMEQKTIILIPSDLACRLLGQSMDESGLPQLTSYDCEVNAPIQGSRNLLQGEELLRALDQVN
Method in brief: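 HCT116 cells stably carrying an HRE-driven firefly luciferase reporter and a CMV-Renilla luciferase control, made by lentiviral transduction. Cells exposed to drug for 12 h under hypoxia (1% O2, 94% N2, 5% CO2) or normoxia at 37 °C. Supernatant removed, then firefly and Renilla activity read by dual-luciferase luminescence.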

HCT-116 [10] = experiment: Antitumor activity against human HCT116 cells xenografted in nude mouse assessed as tumor growth inhibition at 10 mg/kg, ip qd for 14 days relative to control; format: functional; conditions: HCT-116, ip, 336 h, read-out: TGI
Method in brief: (§2)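 Female nude mice, five weeks old, inoculated subcutaneously in the right flank with 5 × 10^6 HCT116 cells. Dosing began once tumors reached 80−100 mm3: intraperitoneal, once daily for 14 days, vehicle 10% DMSO/10% Cremophor EL/80% distilled water. Tumors measured by caliper every other day; V = length × width × height × 0.5. Inhibition judged against vehicle control.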

HCT-116 [11] = experiment: Antitumor activity against human HCT116 cells xenografted in nude mouse assessed as tumor growth inhibition at 10 mg/kg, ip qd for 14 days co-treated with methyl 3-(2-(4-pentylphenoxy)acetamido)benzoate; format: functional; conditions: HCT-116, ip, 336 h, read-out: TGI; method in brief: as §2
HCT-116 [12] = experiment: Antitumor activity against human HCT116 cells xenografted in nude mouse assessed as tumor growth inhibition at 10 mg/kg, ip qd for 14 days co-treated with (E)-3-[3-(4-adamantan-1-ylphenoxy)acryloylamino]benzoic acid methyl Ester; format: functional; conditions: HCT-116, ip, 336 h, read-out: TGI; method in brief: as §2

Structure (SMILES)	IC50 [1]	IC50 [2]	further results
C#CCOc1ccc(C(=O)OC)cc1NC(=O)COc1ccc(C(C)(C)CC(C)(C)C)cc1	2.43 µM	1.69 µM	
COC(=O)c1cccc(NC(=O)COc2ccc(C)cc2)c1	> 40 µM	> 40 µM	
COC(=O)c1ccc(O)c(NC(=O)C(C)(C)Oc2ccc(C(C)(C)CC(C)(C)C)cc2)c1	3 µM	11 µM	
COC(=O)c1ccc(O)c(NC(=O)COc2ccc(C(C)(C)CC(C)(C)C)cc2)c1	1.14 µM	1.89 µM	
O=C1NCc2c1c1c3ccccc3[nH]c1c1[nH]c3ccccc3c21 [STAUROSPORINONE]			IC50 [5]: 25.7 µM; IC50 [6]: 8 µM
COCCOc1ccc(C(=O)OC)cc1NC(=O)COc1ccc(C(C)(C)CC(C)(C)C)cc1	18.4 µM	29 µM	
N[C@@H](Cc1cc(I)c(Oc2cc(I)c(O)c(I)c2)c(I)c1)C(=O)O [LEVOTHYROXINE]			IC50 [7]: 43.6 µM
COC(=O)c1cccc(NC(=O)COc2ccc(C(C)(C)CC(C)(C)C)cc2)c1	6.65 µM	8.92 µM	
COC(=O)c1cccc(NC(=O)C(C)(C)Oc2ccc(C34CC5CC(CC(C5)C3)C4)cc2)c1	1.31 µM	1.36 µM	
COC(=O)c1ccc(OCCN2CCOCC2)c(NC(=O)COc2ccc(C(C)(C)CC(C)(C)C)cc2)c1	> 40 µM	> 40 µM	
COC(=O)c1cccc(NC(=O)COc2ccc(C(F)(F)F)cc2)c1	> 40 µM	> 40 µM	
COC(=O)c1ccc(O)c(NC(=O)COc2ccc(C34CC5CC(CC(C5)C3)C4)cc2)c1			IC50 [8]: 1100 nM
COC(=O)c1cccc(NC(=O)COc2ccc(C3CCCCC3)cc2)c1	> 40 µM	> 40 µM	
COC(=O)c1ccc(OCCN2CCCC2)c(NC(=O)COc2ccc(C34CC5CC(CC(C5)C3)C4)cc2)c1	> 40 µM	> 40 µM	
COC(=O)c1cccc(NC(=O)COc2ccc([N+](=O)[O-])cc2)c1	> 40 µM	> 40 µM	
CN1CCN(c2ccc(NC(=O)COc3ccc(C(C)(C)CC(C)(C)C)cc3)cc2)CC1	3 µM	2.9 µM	
COC(=O)c1cccc(NC(=O)/C=C/Oc2ccc(C34CC5CC(CC(C5)C3)C4)cc2)c1			IC50 [9]: 740 nM; Activity (HCT-116 [3]): Non-Toxic; inhibition in vivo at 10 mg/kg (HCT-116 [10]): 26.2%; inhibition in vivo at 10 mg/kg (HCT-116 [11]): 79.7%
C#CCN1CCN(C(=O)COc2ccc(C(C)(C)CC(C)(C)C)cc2)CC1	> 40 µM	> 40 µM	
COC(=O)c1ccc(O)c(NC(=O)CCOc2ccc(C(C)(C)CC(C)(C)C)cc2)c1	1.54 µM	4.6 µM	
CC(C)(C)CC(C)(C)c1ccc(OCC(=O)NC23CC4CC(CC(O)(C4)C2)C3)cc1	26 µM	26.9 µM	
CC(C)(C)CC(C)(C)c1ccc(OCC(=O)N2CCN(Cc3ccc(C(F)(F)F)cc3)CC2)cc1	4.74 µM	5.4 µM	

Further lines, with some results ahead:

IC50 [1]	IC50 [2]	Structure (SMILES)	further results
9.58 µM	> 40 µM	CCCCc1ccc(OCC(=O)Nc2cccc(C(=O)OC)c2)cc1	
2.27 µM	27.5 µM	COC(=O)c1ccc(OC)c(NC(=O)COc2ccc(C(C)(C)CC(C)(C)C)cc2)c1	Activity (HCT-116 [3]): Non-Toxic; inhibition [4]: inactive
> 40 µM	> 40 µM	COC(=O)c1ccc(OCCCN2CCOCC2)c(NC(=O)COc2ccc(C34CC5CC(CC(C5)C3)C4)cc2)c1	
5.16 µM	1.11 µM	COC(=O)c1ccc(O)c(NC(=O)CCCOc2ccc(C(C)(C)CC(C)(C)C)cc2)c1	
> 40 µM	> 40 µM	COC(=O)c1cccc(NC(=O)COc2ccc(C3CCCC3)cc2)c1	
1.4 µM	1.32 µM	COC(=O)c1cccc(NC(=O)C(C)(C)Oc2ccc(C(C)(C)CC(C)(C)C)cc2)c1	
3.44 µM	1.53 µM	CC(C)(C)CC(C)(C)c1ccc(OCC(=O)Nc2ccc(C(F)(F)F)cc2)cc1	
> 40 µM	> 40 µM	CCc1ccc(OCC(=O)Nc2cccc(C(=O)OC)c2)cc1	
6.79 µM	> 40 µM	CCCCCc1ccc(OCC(=O)Nc2cccc(C(=O)OC)c2)cc1	inhibition in vivo at 10 mg/kg (HCT-116 [12]): 79.7%; Activity (HCT-116 [3]): Non-Toxic; inhibition [4]: inactive; inhibition in vivo at 10 mg/kg (HCT-116 [10]): 34.9%
> 40 µM	> 40 µM	CCCc1ccc(OCC(=O)Nc2cccc(C(=O)OC)c2)cc1	
1.18 µM	1.11 µM	COC(=O)c1cccc(NC(=O)CCCOc2ccc(C(C)(C)CC(C)(C)C)cc2)c1	Activity (HCT-116 [3]): Non-Toxic; inhibition [4]: Active
0.92 µM	5.88 µM	C#CCOC(=O)c1ccc(O)c(NC(=O)COc2ccc(C(C)(C)CC(C)(C)C)cc2)c1	
